# Data published in ChEMBL document CHEMBL5108057, “Development of MAO-A and 5-HT2AR Dual Inhibitors with Improved Antidepressant Activity” (J Med Chem, 2022).
# Activity calls are given as the source filed them. The calls are words filed in the database; no cut-off is given here.
# Key:
# [1] = Cytotoxicity against human SH-SY5Y cells assessed as reduction in cell growth measured after 48 hrs by MTT assay; format: toxicity, cell-based
# Procedure, shortened: (§1)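 MTT assay: PC12, SH-SY5Y or L02 cells at 5.0 × 10^3 per well were grown for 24 h, treated with compound dilutions from 10 mM DMSO stocks, and cultured 48 h. MTT was then added for 4 h at 37 °C, formazan dissolved in DMSO, and absorbance read at 570 nm. Viability is relative to blank control; IC50 from three repeats. Media contained 10% FBS.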
# [2] = test system: Mus musculus; assay: Antidepressant activity in chronic unpredictable mild stress ICR mouse model assessed as increase in gluco-phagy at 10 to 20 mg/kg measured after 2 weeks by sugar preference test; format: functional, organism-based; conditions: dose 10-20 mg/kg
# Procedure, shortened: (§2)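 ICR mice received CUMS for 4 weeks: 11 stressors given randomly twice daily, 42 days in total. OFT: 5 min session scoring distance, speed, rearing and dejection. FST/TST: 6 min, with immobility scored over the last 4 min. Sucrose preference test was also run. Mean ± SD, n = 6.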
# [3] = test system: Mus musculus; assay: Antidepressant activity in reserpine-induced ICR mouse model assessed as reduction in weight loss at 10 to 20 mg/kg pretreated with reserpine for 3 days followed by compound addition on 4 to 10 days; format: functional, organism-based; conditions: dose 10-20 mg/kg, time 6.0 day
# Procedure, shortened: (§3)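 Body weight was recorded daily. OFT: 5 min session scoring distance, speed, rearing and dejection. FST and TST: 6 min, with immobility scored over the last 4 min. Mean ± SD, n = 6; one-way ANOVA and t-test.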
# [4] = test system: Mus musculus; assay: Antidepressant activity in reserpine-induced ICR mouse model assessed as increase in movement speed at 10 to 20 mg/kg pretreated with reserpine for 3 days followed by compound addition for 1 week by open field test; format: functional, organism-based; conditions: dose 10-20 mg/kg, time 1.0 weeks; procedure, shortened: as §3
# [5] = test system: Mus musculus; assay: Antidepressant activity in chronic unpredictable mild stress ICR mouse model assessed as increase in total distance traveled at 10 to 20 mg/kg administered for 2 weeks by open field test; format: functional, organism-based; conditions: dose 10-20 mg/kg; procedure, shortened: as §2
# [6] = Toxicity in mouse assessed as toxic effect on liver at 10 to 20 mg/kg by H and E staining based assay; format: organism-based; conditions: in vivo, dose 10-20 mg/kg
# Procedure, shortened: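 Mice given compound at 10 or 20 mg/kg, with fluoxetine 20 mg/kg as comparator. Paraffin tissue sections of 4 μm were cut. Staining: hematoxylin 5 min, 75% HCl-ethanol differentiation 30 s, eosin 2 min. Organs (liver, kidney, lung, heart, spleen) examined at ×400; hippocampus (CA1, CA3, DG) at ×200.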
# [7] = test system: Mus musculus; assay: Antidepressant activity in reserpine-induced mouse hippocampal tissue model assessed as increase in 5-HT level at 10 to 20 mg/kg pretreated with reserpine for 3 days followed by compound addition on day 4 to 10 by HPLC analysis; format: functional; conditions: dose 10-20 mg/kg; time 6 day
# [8] = MRT infinity in Sprague-Dawley rat at 2 mg/kg, iv measured upto 1440 mins by LC-MS/MS analysis; format: ADME, organism-based; conditions: in vivo
# [9] = Tmax in Sprague-Dawley rat at 2 mg/kg, iv measured upto 1440 mins by LC-MS/MS analysis; format: ADME, organism-based; conditions: in vivo
# [10] = Inhibition of 5-HT2AR mRNA expression in zebra fish AB assessed as fold decrease in 2 delta delta CT level at 1 uM by RT-qPCR method relative to control; format: functional, Danio rerio
# Procedure, shortened: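 Total RNA from zebrafish was extracted with Trizol and reverse-transcribed with MMLV. SYBR Green qPCR: 95 °C 2 min; 40 cycles of 95, 60 and 72 °C, 30 s each; then 72 °C for 5 min. 5-HT2AR was normalized to GAPDH by the 2^−ΔΔCT method; mean ± SD, n = 3.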
# [11] = Cytotoxicity against rat PC-12 cells assessed as reduction in cell growth measured after 48 hrs by MTT assay; format: toxicity, cell-based; procedure, shortened: as §1
smiles,measurement,setting,value
O=C1c2ccccc2-c2nccc3cc(OCCCCCN4CCN(c5ccccc5F)CC4)cc1c23,IC50 at 48 h,[1],> 10 µM
same,Activity,[2],Active
same,Activity,[3],Active
same,Activity,[4],Active
same,Activity,[5],Active
same,Activity,[6],Non-Toxic
same,Activity,[7],579.92 ng/mL
same,MRT inf,[8],4.19 h
same,Tmax,[9],4.8 min
same,fold change (FC),[10],0.014
same,IC50 at 48 h,[11],> 10 µM
